Assay [1] has as its target Epidermal growth factor receptor (Homo sapiens, UniProt P00533). Put plainly: Inhibition of EGF-R Tyrosine kinase (TK).
The subject of a further assay is HaCaT. Description: Inhibitory activity of HaCaT keratinocyte cell line. Particulars: Homo sapiens. Type of assay: functional, cell-based. An outline of the steps:
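HaCaT keratinocytes kept in DMEM with 5% FCS, trypsinized and seeded at 4000 cells/0.2 mL/well. After 24 h, medium was replaced with fresh medium holding graded compound concentrations. Proliferation was read after 3–4 days by sulforhodamine B colorimetry. IC50 values are the average of at least two independent measurements.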

Assay [2] concerns L1210. Put plainly: (§1) Inhibition of L1210 cell proliferation. Particulars: Mus musculus.
In a further assay the test system is U-937. Put plainly: Inhibition of U937 cell proliferation. Type of assay: functional, cell-based. Particulars: Homo sapiens.
In the next assay the test system is K562. Put plainly: Inhibition of K562 cell proliferation. Particulars: Homo sapiens.
For the next assay, the system named is MDA-MB-468. Description: Inhibition of MDA-MB-468 cell proliferation. Type of assay: functional, cell-based. Particulars: Homo sapiens.
A further assay deals with P388. Put plainly: Inhibition of P388 cell proliferation. Particulars: Mus musculus.
For a further assay, the system named is A-431. Put plainly: Inhibition of A431 cell proliferation. Particulars: Homo sapiens.
The test system of another assay is SCL-1. Put plainly: Inhibition of SCL-1 cell proliferation. Particulars: Homo sapiens.
A further assay concerns MCF7. Put plainly: Inhibition of MCF-7 cell proliferation. Particulars: Homo sapiens.
In another assay the test system is MDA-MB-231. Description: cells. Particulars: Homo sapiens.
The subject of a further assay is KB. Put plainly: Inhibition of KB cell proliferation. Particulars: Homo sapiens.
A further assay deals with B16. Description: Inhibition of B16F1 cell proliferation. Particulars: Mus musculus.
The test system of a further assay is SK-BR-3. Description: Inhibition of SK-BR-3 cell proliferation. Type of assay: functional, cell-based. Particulars: Homo sapiens. In outline:
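Tumour cells grown at 37 °C without antibiotics. Harvested at exponential growth (suspension lines) or 60–90% confluence (adherent lines, trypsinized), then seeded at 1000–5000 cells/well. Cultured 3–4 days with graded compound concentrations. Proliferation read by sulforhodamine B for adherent cells or MTT for suspension cells. IC50 derived from the concentration series.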

The next assay concerns HeLa. Put plainly: Inhibition of HeLa cell proliferation. Particulars: Homo sapiens.
A further assay relates to LoVo. Put plainly: Inhibition of LOVO cell proliferation. Type of assay: functional, cell-based. Particulars: Homo sapiens.
In assay [3] the test system is L1210. Described as §1. Type of assay: functional, cell-based. Particulars: Mus musculus.

The record followed here is ChEMBL document CHEMBL1127418, “Novel antiproliferative agents derived from lavendustin A” (J Med Chem, 1994).

pIC50: −log10 of the molar value. Bounds are passed on as bounds.

Sequence of Epidermal growth factor receptor (P00533 whole entry): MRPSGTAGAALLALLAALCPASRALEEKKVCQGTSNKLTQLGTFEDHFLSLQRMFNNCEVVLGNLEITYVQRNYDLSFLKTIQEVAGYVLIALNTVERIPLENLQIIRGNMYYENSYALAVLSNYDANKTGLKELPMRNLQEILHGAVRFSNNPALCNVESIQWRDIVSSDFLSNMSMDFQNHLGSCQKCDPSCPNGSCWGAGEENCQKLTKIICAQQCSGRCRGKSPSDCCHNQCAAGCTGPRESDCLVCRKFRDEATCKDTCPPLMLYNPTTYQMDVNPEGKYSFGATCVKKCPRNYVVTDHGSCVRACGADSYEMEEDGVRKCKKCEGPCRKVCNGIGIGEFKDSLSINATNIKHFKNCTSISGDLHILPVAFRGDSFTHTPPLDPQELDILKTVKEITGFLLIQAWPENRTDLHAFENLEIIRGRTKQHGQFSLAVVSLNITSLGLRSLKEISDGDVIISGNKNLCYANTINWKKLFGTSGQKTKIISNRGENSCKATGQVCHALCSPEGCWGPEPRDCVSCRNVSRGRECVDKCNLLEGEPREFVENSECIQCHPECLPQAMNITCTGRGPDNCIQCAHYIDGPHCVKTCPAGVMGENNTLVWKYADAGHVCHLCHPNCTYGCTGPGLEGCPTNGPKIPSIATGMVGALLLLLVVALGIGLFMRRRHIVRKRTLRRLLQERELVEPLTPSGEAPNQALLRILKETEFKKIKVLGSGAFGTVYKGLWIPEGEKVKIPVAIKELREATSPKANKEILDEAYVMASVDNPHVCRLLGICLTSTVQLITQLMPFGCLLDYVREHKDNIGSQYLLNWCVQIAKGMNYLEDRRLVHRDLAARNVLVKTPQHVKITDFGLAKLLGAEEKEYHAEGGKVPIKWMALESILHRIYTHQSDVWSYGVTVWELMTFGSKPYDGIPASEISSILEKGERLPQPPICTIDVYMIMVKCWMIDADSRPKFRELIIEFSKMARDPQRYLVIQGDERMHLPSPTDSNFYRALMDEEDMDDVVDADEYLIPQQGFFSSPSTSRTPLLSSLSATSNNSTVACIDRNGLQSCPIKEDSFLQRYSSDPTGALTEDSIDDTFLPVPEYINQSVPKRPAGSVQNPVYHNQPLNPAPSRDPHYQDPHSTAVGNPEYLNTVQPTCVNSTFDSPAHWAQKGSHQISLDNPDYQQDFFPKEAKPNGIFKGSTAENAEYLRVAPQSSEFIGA

As a reminder, the pIC50 is the IC50 on a negative log10 scale, so that one unit is a factor of ten. A higher pIC50 goes with a low IC50. Turning to `O=C(O)c1cc(CCc2cc(O)ccc2O)ccc1O`, the pIC50 in assay [1] is 5.48; in the assay on HaCaT, less than 4.00.

In the case of `COC(=O)c1cc(CCc2cc(OC)ccc2OC)ccc1O`, the pIC50 in [1] is less than 4.00; in the assay on L1210 [2], 6.38; in the assay on U-937 it was 6.49; in the assay with K562 it was 6.66; with MDA-MB-468, 7.33; with P388 it was 6.47. Moreover, the negative-log IC50 (pIC50) was 6.67 in the assay with A-431; 6.42 in the assay with SCL-1; 7.72 in the assay on MCF7; 6.37 in the assay on MDA-MB-231; 7.40 in the assay on HaCaT; 6.72 in the assay on KB. The pIC50 in the assay with B16 was 6.57; with SK-BR-3, 7.51; with HeLa it was 6.33; with LoVo, 6.73.

In the case of `COC(=O)c1cc(/C=C/c2cc(OC)ccc2OC)ccc1O`, in the assay with HaCaT, the negative logarithm of the IC50 (pIC50) is 5.25.

Molecule `COc1ccc(OC)c(CCc2ccc(O)c(C(=O)O)c2)c1` showed a negative logarithm of the IC50 (pIC50) with HaCaT of 5.32. This pIC50 and that of the molecule before are within 0.2 log units of each other.

For the molecule `COC(=O)c1cc(NCc2cc(O)ccc2O)ccc1O`, the pIC50 in assay [1] was 4.61; in the assay on HaCaT, 4.54.

For `COC(=O)c1cc(CCc2cc(O)ccc2O)ccc1O`, in the assay with HaCaT, the negative logarithm of the IC50 (pIC50) is 4.74.

Molecule `COC(=O)c1cc(COc2cc(OC)ccc2OC)ccc1O` gave a pIC50 with HaCaT of 4.85.

In the assay with HaCaT, `COC(=O)c1cc(/C=C\c2cc(OC)ccc2OC)ccc1O` had a pIC50 of 5.41.

In turn, `COC(=O)c1cc(NCc2cc(OC)ccc2OC)ccc1O` showed a negative logarithm of the IC50 (pIC50) with HaCaT of 5.82.

As for `COc1ccc(OC)c(CNc2ccc(O)c(C(=O)O)c2)c1`, the results for the negative-log IC50 (pIC50) (in [1]; in the assay on HaCaT) were less than 4.00 and 4.04, respectively.

In turn, `COC(=O)c1cc(CNc2cc(OC)ccc2OC)ccc1O` had a pIC50 with HaCaT of 4.14.

On to `COc1cc2c(c(OC)c1OC)-c1ccc(OC)c(=O)cc1[C@@H](NC(C)=O)CC2` [COLCHICINE], for which the pIC50 in the assay with U-937 is 8.28; with K562, 7.85; with MDA-MB-468 it was 8.16; in the assay on P388 it was 8.02; with A-431, 7.85; in the assay on L1210 [3] it was 7.83. In addition, the pIC50 in the assay on MCF7 is 7.82; in the assay on MDA-MB-231, 7.69; with KB, 8.25; with SK-BR-3, 8.30; in the assay on HeLa, 7.74; in the assay with LoVo, 8.22.

In the case of `O=C(O)c1cc(N(Cc2ccccc2O)Cc2cc(O)ccc2O)ccc1O` [LAVENDUSTIN A], the pIC50 in [1] is 5.39; with HaCaT it was less than 4.00.

As to `O=C(O)c1cc(NCc2cc(O)ccc2O)ccc1O` [LAVENDUSTIN C], in the assay on HaCaT, the negative logarithm of the IC50 (pIC50) is not above 4.00.
